Reference: ChEMBL document CHEMBL5576155, “Expanding the chemical space of ester of quinoxaline-7-carboxylate 1,4-di-N-oxide derivatives as potential antitubercular agents” (RSC Med Chem, 2024)

Legend:
[1] = tested on: Mycobacterium tuberculosis; assay: Antitubercular activity against Mycobacterium tuberculosis H37Rv assessed as reduction in microbial growth by MABA; type: functional
Summary of the method: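 M. tuberculosis H37Rv tested in vitro by modified Alamar blue microplate assay (MABA), with rifampicin and isoniazid as reference drugs. MIC was the lowest drug concentration giving 90% inhibition. Triplicate independent experiments.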

[2] = tested on: Mycobacterium tuberculosis; assay: Antitubercular activity against Mycobacterium tuberculosis H37Rv assessed as reduction in microbial growth incubated for 10 days under anaerobic condition followed by 28 hrs incubation with aerobic condition further incubated 7 days at 5 % CO2 condition by low-oxygen recovery assay; type: functional; details: time 436 hrs
[3] = Cytotoxicity against mouse J774.2 cells assessed as reduction in cell viability by MTT assay; type: toxicity, cell-based
Summary of the method: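 Murine macrophage J774.2 grown in RPMI 1640 with 10% FBS, 1% MEM-NEAA and 100 U mL−1 antibiotic–antifungal, at 37 °C, 5% CO2, humidified. Cells washed and plated at 1 × 10^5 per well. Serial-dilution dose–response run in triplicate, with 0.1% DMSO as negative control. Viability read by MTT colorimetric assay. CC50 derived from the dose–response.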

[4] = Selectivity index, ratio of CC50 for cytotoxicity against mouse J774.2 cell to MIC for antibacterial activity against Mycobacterium tuberculosis H37Rv; type: toxicity; details: J774.2 cells, read-out: Selectivity Index
Summary of the method: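 CC50 was measured in murine macrophage J774.2 cells grown in RPMI 1640 with 10% FBS, 1% MEM-NEAA and antibiotic–antifungal mix at 37 °C, 5% CO2. 1 × 10^5 cells per well received serial dilutions in triplicate, with 0.1% DMSO as negative control. Viability was read by MTT. SI is CC50 over the MABA MIC against H37Rv.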

Row | Compound | MIC [1] [µM] | MIC [2] [µM] | CC50 [3] [µM] | selectivity ratio [4]
1 | CCOC(=O)c1ccc2c(c1)[n+]([O-])c(C(=O)c1cccs1)c(C(F)(F)F)[n+]2[O-] | 0.24 | 0.51 | – | –
2 | CC(=O)c1c(C(F)(F)F)[n+]([O-])c2ccc(C(=O)OCC(C)C)cc2[n+]1[O-] | 0.7 | 0.94 | 25.4 | 10.2
3 | Cc1ccc(NC(=O)c2c(C)[n+]([O-])c3cc(C(=O)OCC(C)C)ccc3[n+]2[O-])c(C)c1 | > 118 | > 118 | > 200 | 10.2
4 | CCCCOC(=O)c1ccc2c(c1)[n+]([O-])c(C(=O)OCc1ccccc1)c(C)[n+]2[O-] | 0.59 | 1.73 | > 200 | 10.2
5 | CCCCOC(=O)c1ccc2c(c1)[n+]([O-])c(C(=O)OC)c(C)[n+]2[O-] | 0.87 | 5.24 | 46.2 | 10.2
6 | CC(C)OC(=O)c1ccc2c(c1)[n+]([O-])c(C(=O)c1cccs1)c(C(F)(F)F)[n+]2[O-] | 0.19 | 0.54 | – | –
7 | CCCCOC(=O)c1ccc2c(c1)[n+]([O-])c(C(=O)OCC)c(C)[n+]2[O-] | 1.38 | 6.24 | > 200 | 10.2
8 | CCCCOC(=O)c1ccc2c(c1)[n+]([O-])c(C(C)=O)c(C(F)(F)F)[n+]2[O-] | 0.62 | 0.97 | > 200 | 10.2
9 | CCCCOC(=O)c1ccc2c(c1)[n+]([O-])c(C(=O)OCC)c(C(F)(F)F)[n+]2[O-] | 0.57 | 0.87 | > 200 | 10.2
10 | Cc1c(C(=O)Nc2ccccc2)[n+]([O-])c2cc(C(=O)OCC(C)C)ccc2[n+]1[O-] | 2.56 | 2.73 | > 200 | 10.2
11 | CC(C)COC(=O)c1ccc2c(c1)[n+]([O-])c(C(=O)c1ccco1)c(C(F)(F)F)[n+]2[O-] | 0.68 | 1.65 | 81.8 | 10.2
12 | Cc1c(C(=O)c2ccccc2)[n+]([O-])c2cc(C(=O)OCC(C)C)ccc2[n+]1[O-] | 0.95 | 2.68 | 34.2 | 10.2
13 | CCCCOC(=O)c1ccc2c(c1)[n+]([O-])c(C(=O)Nc1ccccc1)c(-c1ccccc1)[n+]2[O-] | 3.3 | 9.74 | 44.1 | 10.2
14 | CC(C)COC(=O)c1ccc2c(c1)[n+]([O-])c(C(=O)c1ccccc1)c(C(F)(F)F)[n+]2[O-] | 0.53 | 0.92 | – | –
15 | CC(C)COC(=O)c1ccc2c(c1)[n+]([O-])c(C(=O)Nc1ccccc1)c(-c1ccccc1)[n+]2[O-] | 0.57 | 1.49 | > 200 | 10.2
16 | CCCCOC(=O)c1ccc2c(c1)[n+]([O-])c(C(=O)c1cccs1)c(C(F)(F)F)[n+]2[O-] | 0.57 | 0.86 | – | –

Row | Compound | MIC [1] [µM] | MIC [2] [µM] | CC50 [3] [µM] | selectivity ratio [4]
17 | CCCCOC(=O)c1ccc2c(c1)[n+]([O-])c(C(=O)OC(C)(C)C)c(C)[n+]2[O-] | 14.7 | 128 | > 200 | 10.2
18 | CC(C)COC(=O)c1ccc2c(c1)[n+]([O-])c(C(=O)c1cccs1)c(C(F)(F)F)[n+]2[O-] | 0.55 | 0.77 | 43.9 | 10.2
19 | CCCCOC(=O)c1ccc2c(c1)[n+]([O-])c(C(=O)Nc1ccc(Cl)cc1)c(C)[n+]2[O-] | > 117 | > 117 | 50.3 | 10.2
20 | CC(C)COC(=O)c1ccc2c(c1)[n+]([O-])c(C(=O)c1ccc3ccccc3c1)c(C(F)(F)F)[n+]2[O-] | 1.38 | 2.33 | – | –
21 | COC(=O)c1c(C)[n+]([O-])c2ccc(C(=O)OCC(C)C)cc2[n+]1[O-] | 0.84 | 2.01 | – | –
22 | CC(=O)c1c(C)[n+]([O-])c2ccc(C(=O)OCC(C)C)cc2[n+]1[O-] | 0.94 | 1.82 | 87.2 | 10.2
23 | CCCCOC(=O)c1ccc2c(c1)[n+]([O-])c(C(=O)c1ccc3ccccc3c1)c(C(F)(F)F)[n+]2[O-] | 1.07 | 3.04 | > 200 | 10.2
24 | CCCCOC(=O)c1ccc2c(c1)[n+]([O-])c(C(=O)c1ccccc1)c(C(F)(F)F)[n+]2[O-] | 0.53 | 0.88 | 48.4 | 10.2
25 | Cc1ccc(NC(=O)c2c(C)[n+]([O-])c3ccc(C(=O)OCC(C)C)cc3[n+]2[O-])c(C)c1 | 19.7 | 12.3 | > 200 | 10.2
26 | Cc1c(C(=O)Nc2ccc(Cl)cc2)[n+]([O-])c2cc(C(=O)OCC(C)C)ccc2[n+]1[O-] | 1.63 | 1.86 | – | –
27 | CCCCOC(=O)c1ccc2c(c1)[n+]([O-])c(C(=O)Nc1ccc(C)cc1C)c(C)[n+]2[O-] | > 118 | > 118 | – | –
28 | CCCCOC(=O)c1ccc2c(c1)[n+]([O-])c(C(C)=O)c(C)[n+]2[O-] | 0.88 | 2.3 | 58.4 | 10.2
29 | CCCCOC(=O)c1ccc2c(c1)[n+]([O-])c(C(=O)c1ccccc1)c(C)[n+]2[O-] | 1.95 | 5.37 | 17.7 | 10.2
30 | NNC(=O)c1ccncc1 [ISONIAZID] | 2.92 | > 933 | – | –
31 | CO[C@H]1/C=C/O[C@@]2(C)Oc3c(C)c(O)c4c(O)c(c(/C=N/N5CCN(C)CC5)c(O)c4c3C2=O)NC(=O)/C(C)=C\C=C\[C@H](C)[C@H](O)[C@@H](C)[C@@H](O)[C@@H](C)[C@H](OC(C)=O)[C@@H]1C [RIFAMPIN] | 0.02 | 0.06 | – | –
